Assay results from publication PMC4766003 (Biomacromolecules, 2015).

Target: Concanavalin A (Con A) (Canavalia ensiformis, UniProt P02866)
Test: isothermal titration calorimetry, one-site model
Format: binding
Conditions: 100 mM acetate pH 4.6, 1 mM MnCl2, 1 mM CaCl2, 30 mM NaCl, 25 °C; dimeric Con A
How it was run: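 Con A dialysed (10 kDa cutoff) into the assay buffer, with concentration from A280 (A1%,1cm = 12.4, monomer basis). Glycopolymer ligands were dialysed and quantified colorimetrically. Titrant in the same buffer was injected into Con A at 25 °C, stirred at 1000 rpm. Con A 0.42–0.06 mM; polymers 0.338–0.017 mM at 2 s intervals; monomers 7.55–8.03 mM at 4 s intervals. One-site fit floated ΔH, Ka and n.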

Sequence of Concanavalin A (Con A) (P02866 30-148 limits assumed): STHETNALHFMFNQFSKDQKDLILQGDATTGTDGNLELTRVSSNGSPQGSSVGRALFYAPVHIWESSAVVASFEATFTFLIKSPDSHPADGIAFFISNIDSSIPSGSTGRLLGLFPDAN
Sequence of Concanavalin A (Con A) (P02866 164-281 limits assumed): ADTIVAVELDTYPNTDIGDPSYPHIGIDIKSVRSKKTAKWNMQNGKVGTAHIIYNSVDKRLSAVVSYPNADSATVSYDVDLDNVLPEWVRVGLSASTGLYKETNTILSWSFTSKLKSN

Substance	Ka (M^-1 × 10^3)^c
Man-Glc [25b]	8.56 × 10^3
Man-Man [22b]	17.3 × 10^3
